Laboratory results reported in ChEMBL document CHEMBL4808167, “Design, Synthesis, and Evaluation of Small Molecule Gαq/11 Protein Inhibitors for the Treatment of Uveal Melanoma” (J Med Chem, 2021).
Active and inactive are the calls of the source. No cut-off for these calls is given here.

Legend:
[1] = target: T1, GNAQ/GNA11 (Homo sapiens) (UniProt P50148+P29992); assay: Inhibition of Galphaq/11 in human MP41 cells assessed as reduction in ERK phosphorylation at 15 to 30 uM after 48 hrs by Western blot analysis; type: cell-based; conditions: dose 15-30 µM
Procedure, shortened: (§1)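 92.1 and MP41 cells plated overnight, then exposed to compound 48 h. Lysed in ice-cold buffer and protein quantified by BCA. Resolved on 8−12% SDS−PAGE and transferred to PVDF. Probed for p-YAP Ser127, total YAP, p-ERK1/2 Thr202/Tyr204 and total ERK1/2, with GAPDH as loading control. ECL detection, triplicate.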

[2] = Toxicity in nude BALB/c mouse xenografted with human MP41 cells assessed as morphological changes in kidney tissue at 10 to 30 mg/kg, ip administered once daily for 21 days and measured every 3 days by HE staining based assay; type: organism-based; conditions: in vivo, 504 h, dose 10-30 mg/kg, time 21 day
Procedure, shortened: (§2)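 Nude BALB/c mice bearing serially passaged MP41 tumour slices (tertiary recipients, n = 8/group, randomized) dosed ip daily for 21 days at 10 or 30 mg/kg/d or vehicle. Body weight monitored every 3 days. Tissues collected at sacrifice, fixed in 4% paraformaldehyde 24 h, paraffin-embedded, H&E stained, viewed at ×100.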

[3] = Induction of apoptosis in human MP41 cells assessed as necrotic cells at 30 uM after 48 hrs by Annexin-V-FITC/propidium iodide staining based flow cytometry (reference value: 0.11%); type: functional
[4] = Induction of apoptosis in human MP41 cells assessed as early apoptotic cells at 15 uM after 48 hrs by Annexin-V-FITC/propidium iodide staining based flow cytometry (reference value: 2.96%); type: functional
[5] = MRT(0 to t) in ICR mouse at 30 mg/kg, po measured upto 24 hrs by LC-MS/MS analysis; type: ADME, organism-based; conditions: in vivo
Procedure, shortened: (§3)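 Single-dose PK in male ICR mice (n = 6): 10 mg/kg iv or 30 mg/kg po, vehicle 5% DMSO/95% saline. Blood (30 μL) by catheter at 0, 5, 15, 30 min and 1, 2, 4, 6, 8, 24 h; plasma by centrifugation, stored −80 °C, measured by LC–MS/MS. Parameters from noncompartmental analysis, mean SD.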

[6] = Antitumor activity against human MP41 cells xenografted in nude BALB/c mouse assessed as tumor growth inhibition at 10 mg/kg, ip administered for once daily for 21 days and measured every 3 days; type: functional; conditions: 504 h, time 21 day, read-out: TGI
Procedure, shortened: (§4)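 MP41 tumours were passaged subcutaneously mouse-to-mouse in nude BALB/c mice (6−8 weeks, 20−25 g). Tertiary recipients randomized, n = 8/group, given 10 or 30 (mg/kg)/d ip or vehicle for 21 days. Tumour size (V = A × B² × π/6, caliper) and body weight taken every 3 days; tumours excised and weighed on day 22. TGI computed versus the vehicle group.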

[7] = Induction of apoptosis in human 921 cells assessed as late apoptotic cells at 5 uM after 48 hrs by Annexin-V-FITC/propidium iodide staining based flow cytometry (reference value: 2.52%); type: functional
921 [8] = assay: (§5) Antiproliferative activity against human 92.1 cells assessed as inhibition of cell growth after 72 hrs by CCK8 assay; type: functional, cell-based
Procedure, shortened: (§6)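 92.1 or MP41 cells in RPMI-1640 with 10% FBS were seeded at 3 × 10³ cells/well. Exposed to serial concentrations for 72 h at 37 °C, 5% CO₂. CCK-8 added for 1−4 h, absorbance read at 450 nm. IC₅₀ from concentration−response curve fit, mean ± SD.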

[9] = as §5; type: functional, cell-based; conditions: Homo sapiens, 921, 72 h; procedure, shortened: as §6
[10] = Induction of apoptosis in human MP41 cells assessed as viable cells at 15 uM after 48 hrs by Annexin-V-FITC/propidium iodide staining based flow cytometry (reference value: 93.6%); type: functional; conditions: read-out: Activity
[11] = Toxicity in nude BALB/c mouse xenografted with human MP41 cells assessed as morphological changes in lung tissue at 10 to 30 mg/kg, ip administered once daily for 21 days and measured every 3 days by HE staining based assay; type: organism-based; conditions: in vivo, 504 h, dose 10-30 mg/kg, time 21 day; procedure, shortened: as §2
MP41 = assay: Inhibition of cell invasion in human MP41 cells at 5 to 15 uM incubated for 48 hrs by transwell assay; type: functional, cell-based; conditions: dose 5-15 µM
Procedure, shortened: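 92.1 or MP41 cells (1 × 10⁴/well) seeded in serum-free medium in the upper transwell chamber, with 20% FBS medium below. Left overnight, then treated 48 h. Non-migrated cells swabbed off; cells on the lower side stained with crystal violet 30 min and counted by light microscopy (×40 for migration, ×100 for invasion). Mean ± SD, n = 3.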

[12] = target: T1, GNAQ/GNA11 (Homo sapiens); assay: Inhibition of Galphaq/11 in human 921 cells assessed as reduction in ERK phosphorylation at 15 to 30 uM after 48 hrs by Western blot analysis; type: cell-based; conditions: b, dose 15-30 µM; procedure, shortened: as §1
[13] = Toxicity in nude BALB/c mouse xenografted with human MP41 cells assessed as effect on body weight at 10 to 30 mg/kg, ip administered once daily for 21 days and measured every 3 days; type: organism-based; conditions: in vivo, 504 h, dose 10-30 mg/kg, time 21 day; procedure, shortened: as §2
[14] = Induction of apoptosis in human 921 cells assessed as early apoptotic cells at 15 uM after 48 hrs by Annexin-V-FITC/propidium iodide staining based flow cytometry (reference value: 3.39%); type: functional
921 [15] = assay: Antiproliferative activity against human 92.1 cells assessed as inhibition of cell growth at 10 to 15 uM after 72 hrs by CKK8 assay; type: functional, cell-based; conditions: dose 10-15 µM
[16] = MRT(0 to t) in ICR mouse at 10 mg/kg, iv measured upto 24 hrs by LC-MS/MS analysis; type: ADME, organism-based; conditions: in vivo; procedure, shortened: as §3
[17] = Antitumor activity against human MP41 cells xenografted in nude BALB/c mouse assessed as tumor growth inhibition at 30 mg/kg, ip administered for once daily for 21 days and measured every 3 days; type: functional; conditions: 504 h, time 21 day, read-out: TGI; procedure, shortened: as §4
[18] = Tmax in ICR mouse at 30 mg/kg, po measured upto 24 hrs by LC-MS/MS analysis; type: ADME, organism-based; conditions: in vivo; procedure, shortened: as §3
[19] = target: T1, GNAQ/GNA11 (Homo sapiens); assay: Inhibition of Galphaq/11 in human MP41 cells xenografted mouse tumor tissue assessed as induction of YAP phosphorylation at 10 to 30 mg/kg, ip administered for 21 consecutive days by Western blot analysis; type: organism-based; conditions: dose 10-30 mg/kg, time 21.0 day
Procedure, shortened: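 MP41 xenograft tumours from mice given 10 or 30 mg/kg/day ip for 21 consecutive days were analysed by Western blot. Probed for p-YAP, YAP, p-ERK and ERK, with GAPDH as loading control. Representative of triplicate experiments.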

[20] = Half life in ICR mouse at 30 mg/kg, po measured upto 24 hrs by LC-MS/MS analysis; type: ADME, organism-based; conditions: in vivo
Procedure, shortened: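 Single dose in male ICR mice, 10 mg/kg iv or 30 mg/kg po, dissolved in 5% DMSO/95% saline. Blood drawn by catheter at 0, 5, 15, 30 min and 1, 2, 4, 6, 8, 24 h. Plasma spun 6800g 6 min at 2−8 °C, stored −80 °C, quantified by LC−MS/MS. Noncompartmental parameters, mean ± SD, n = 6.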

[21] = Induction of apoptosis in human MP41 cells assessed as late apoptotic cells at 30 uM after 48 hrs by Annexin-V-FITC/propidium iodide staining based flow cytometry (reference value: 3.28%); type: functional

CC[C@@H](C)[C@H](N)C(=O)N1CCn2cc(-c3ccccc3)nc2[C@@H]1CC1CCCCC1
inhibition [1]: Active | Activity [2]: Non-Toxic | Activity [3]: 0.27% | Activity [4]: 5.32% | MRT last at 24 h [5]: 1.88 h | inhibition in vivo at 10 mg/kg [6]: 65.4% | Activity [7]: 3.4% | Activity 921 [8]: Dose-Dependent Effect | IC50 [9]: 10.1 µM | viability at 15 µM [10]: 90.2% | Activity [11]: Non-Toxic | inhibition (MP41): Active | inhibition [12]: Active | Activity [13]: Non-Toxic | Activity [14]: 13.1% | Activity 921 [15]: Active | MRT last at 24 h [16]: 55.8 min | inhibition in vivo at 30 mg/kg [17]: 99% | Tmax [18]: 25.2 min | inhibition [19]: Active | half-life [20]: 84.6 min | Activity [21]: 6.16%
